According to ChEMBL document CHEMBL1157640, “Exploration of inhibitors for diaminopimelate aminotransferase” (Bioorg Med Chem, 2010):
Activity calls are given as the source filed them. The rule behind the calls is not given here.

What was measured:
[1] = target: LL-diaminopimelate aminotransferase, chloroplastic (Arabidopsis thaliana, UniProt Q93ZN9); test: Inhibition of Arabidopsis thaliana LL-DAP-AT expressed in Escherichia coli by aminobenzaldehyde-based assay
Summary of the method: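 His6-tagged A. thaliana LL-DAP-AT (0.0043 mg/mL final) in 1 mL cuvettes with 100 mM HEPES-KOH pH 7.6, 8.5 mM 2-OG, 7 mM OAB and 2.0 mM LL-DAP. Inhibitor at 5–200 µM final, added in 50 µL DMSO. A440 followed for 200 min, read every 2 min.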

[2] = target: LL-diaminopimelate aminotransferase, chloroplastic (Arabidopsis thaliana) (UniProt Q93ZN9); test: Inhibition of Arabidopsis thaliana LL-DAP-AT expressed in Escherichia coli at 10 uM by aminobenzaldehyde-based assay
Summary of the method: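 Robotic 96-well screen against C-terminal His6-tagged A. thaliana LL-DAP-AT (0.0043 mg/mL final) in 100 mM HEPES-KOH pH 7.6, with 8.5 mM 2-oxoglutarate, 7 mM OAB and 2.0 mM LL-DAP final. Inhibitor 10 µM final in DMSO, assuming MW 500. Absorbance at 440 nm read in triplicate before enzyme addition and after 3 h at room temperature. Activity taken relative to no-inhibitor wells; no-enzyme wells served as blank.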

Carnobacterium divergens = test: Antimicrobial activity against Carnobacterium divergens LV13 at <200 ug/mL; format: functional, organism-based
Summary of the method: (§1)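 Soft agar overlay (0.75% w/v) seeded with 1% overnight culture of indicator strain, poured over 1.5% w/v solid agar; LB medium for Gram-negative, M17 for Gram-positive. 10 µL of test solution spotted and air-dried, with solvent controls (acetonitrile or methanol). Incubated overnight, 37 °C Gram-negative, 30 °C Gram-positive; scored for growth-inhibition halos.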

Staphylococcus aureus = test: Antimicrobial activity against Staphylococcus aureus ATCC 25923 at <200 ug/mL; format: functional, organism-based; summary of the method: as §1
[3] = target: LL-diaminopimelate aminotransferase, chloroplastic (Arabidopsis thaliana) (UniProt Q93ZN9); test: Inhibition of Arabidopsis thaliana LL-DAP-AT expressed in Escherichia coli assessed as time independent type of inhibition by aminobenzaldehyde-based assay
Summary of the method: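 Enzyme (100 µL) and inhibitor (50 µL) were preincubated for six different times, then added to 850 µL of OAB-coupled substrate buffer. Inhibitor level was chosen from the IC50. A440 recorded as in the IC50 assay, with positive and no-enzyme controls. Time independence was judged by whether percent inhibition changed with preincubation time.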

Escherichia coli = test: Antimicrobial activity against Escherichia coli DH5alpha at <200 ug/mL; format: functional, organism-based; summary of the method: as §1
Salmonella typhimurium = test: Antimicrobial activity against Salmonella Typhimurium ATCC 23564 at <200 ug/mL; format: functional, organism-based; conditions: Salmonella enterica subsp. enterica serovar Typhimurium; summary of the method: as §1
Pseudomonas aeruginosa = test: Antimicrobial activity against Pseudomonas aeruginosa ATCC 15442 at <200 ug/mL; format: functional, organism-based; summary of the method: as §1
[4] = target: LL-diaminopimelate aminotransferase, chloroplastic (Arabidopsis thaliana) (UniProt Q93ZN9); test: Inhibition of Arabidopsis thaliana LL-DAP-AT expressed in Escherichia coli assessed as time dependent type of inhibition by aminobenzaldehyde-based assay
Summary of the method: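 Recombinant C-terminal His6-tagged enzyme (0.043 mg/mL, 100 µL) preincubated with 50 µL inhibitor (stock chosen from IC50 measurements) for six different times. Mixture then added to 850 µL substrate buffer: 100 mM HEPES-KOH pH 7.6, 2-oxoglutarate, 2-aminobenzaldehyde, racemic DAP. Absorbance at 440 nm recorded for 200 min. Percentage inhibition compared across preincubation times; no-inhibitor and no-enzyme controls included.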

LL-diaminopimelate aminotransferase, chloroplastic, sequence (Q93ZN9 whole entry): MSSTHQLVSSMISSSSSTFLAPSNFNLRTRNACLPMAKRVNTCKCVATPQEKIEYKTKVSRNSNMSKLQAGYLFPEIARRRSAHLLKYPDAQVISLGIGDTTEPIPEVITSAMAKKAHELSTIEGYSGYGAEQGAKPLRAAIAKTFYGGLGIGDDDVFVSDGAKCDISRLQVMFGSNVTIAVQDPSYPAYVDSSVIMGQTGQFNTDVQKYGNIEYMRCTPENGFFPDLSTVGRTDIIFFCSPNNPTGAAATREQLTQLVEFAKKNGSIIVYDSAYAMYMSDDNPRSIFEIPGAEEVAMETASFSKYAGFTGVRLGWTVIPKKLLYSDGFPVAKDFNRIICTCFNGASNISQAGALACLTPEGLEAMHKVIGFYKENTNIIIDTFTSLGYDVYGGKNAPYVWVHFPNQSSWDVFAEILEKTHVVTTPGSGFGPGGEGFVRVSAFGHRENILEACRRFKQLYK
LL-diaminopimelate aminotransferase, chloroplastic (Arabidopsis thaliana), sequence (Q93ZN9 whole entry): as above

SMILES | IC50 ([1]; read-out: IC50) [µM] | inhibition [2] [%] | other results
C=CCN1C(=O)/C(=C2/C(=O)N(S(=O)(=O)c3ccc(OC)cc3)c3ccccc32)SC1=S | 194 | 18 | 
Cc1ccsc1/C=C1\SC(=S)N(CC2CCCO2)C1=O (stereo unspecified) | > 200 | 14 | 
CCN1C(=O)/C(=C/c2ccc(OC)cc2)SC1=S | > 200 |  | 
Cc1ccsc1/C=C1\SC(=S)N(C(C)c2ccccc2)C1=O (stereo unspecified) | 127 | 13 | 
CC(=O)c1ccc(Nc2nc(-c3cc4ccccc4oc3=O)cs2)cc1 | > 200 | 16 | 
O=C1OC(c2ccccc2)=C/C1=N\Nc1ccccc1C(=O)O | 39 | 16 | inhibition (Carnobacterium divergens): inactive; inhibition (Staphylococcus aureus): inactive; inhibition [3]: Active; inhibition (Escherichia coli): inactive; inhibition (Salmonella typhimurium): inactive; inhibition (Pseudomonas aeruginosa): inactive
COc1ccc(/C=C2\SC(=S)N(NC(C)=O)C2=O)cc1 | > 200 |  | 
O=C1NC(=S)S/C1=C\c1cccc2ccccc12 |  |  | IC50 [1]: Not Active
CN1C(=O)/C(=C/c2cc3ccccc3n2CC(=O)O)C(=O)N(c2ccc(Cl)cc2)C1=O | 65 | 14 | 
CCOC(=O)C1=C(Nc2ccc(OC)cc2)S/C(=C\c2ccc(N(C)C)cc2)C1=O | > 200 | 22 | 
C=CCN1C(=O)NC(=O)/C(=C/c2ccc(-c3ccc(C(=O)OCC)cc3)o2)C1=O | > 200 | 16 | 
NN1C(=O)/C(=C/c2ccccc2)SC1=S |  |  | IC50 [1]: Not Active
Cc1[nH]n(-c2ccccc2)c(=O)c1C=C1C(=O)N(C)C(=O)N(C)C1=O | 45 | 20 | inhibition [3]: Active
Cc1nc(C)c(C(=O)/C=C2/Nc3ccccc3NC2=O)s1 | 56 | 18 | 
Cc1ccc(N2C(=O)/C(=C\c3cc4ccccc4n3CC(=O)O)C(=O)N(C)C2=O)cc1 | 37 | 17 | 
CN(C)c1ccc(/C=C2\SC(=S)NC2=O)cc1 | 127 |  | 
CCOC(=O)C1=C(Nc2ccc([N+](=O)[O-])cc2)S/C(=C\c2ccc(N(C)C)cc2)C1=O | 141 | 19 | 
COc1ccc(C=C2C(=O)NC(=S)NC2=O)cc1OCc1ccccc1Cl | 121 | 48 | 
O=C1OC(c2ccccc2Cl)=N/C1=C/c1ccc(OC(=O)c2ccccc2Cl)c(O)c1 | 81 | 30 | 
CCN1C(=O)/C(=C/c2ccccc2O)SC1=S | > 200 |  | 
O=C(N/N=C/c1ccc(F)cc1)c1cc(-c2ccc3ccccc3c2)n[nH]1 | 161 | 14 | 
O=C1NC(=S)S/C1=C\c1ccccc1O | > 200 |  | 

SMILES | IC50 ([1]; read-out: IC50) [µM] | inhibition [2] [%] | other results
Cc1ccc(OCCn2c(C=C3C(=O)NC(=O)NC3=O)cc3ccccc32)cc1C | 99 | 28 | 
NN1C(=O)/C(=C/c2ccc(Cl)cc2)SC1=S |  |  | IC50 [1]: Not Active
Cc1cc(C=C2C(=O)NC(=S)NC2=O)c(C)n1C | 25 | 15 | inhibition (Carnobacterium divergens): inactive; inhibition (Staphylococcus aureus): inactive; inhibition [3]: Active; inhibition (Escherichia coli): inactive; inhibition (Salmonella typhimurium): inactive; inhibition (Pseudomonas aeruginosa): inactive
Cc1ccc(S(=O)(=O)N2C(=O)/C(=C3\SC(=S)NC3=O)c3ccccc32)cc1 | 70 | 25 | 
CC(=O)NN1C(=O)/C(=C/c2ccc(Br)o2)SC1=S | 41 | 13 | inhibition [3]: Active
O=C(Cn1c(/C=C2/C(=O)NC(=O)N(c3cccc(F)c3)C2=O)cc2ccccc21)Nc1ccccc1 | 52 | 18 | 
N/C(=N\[N+](=O)[O-])N/N=C\c1ccc(-c2cccc([N+](=O)[O-])c2)o1 | > 200 | 13 | 
O=C1NC(=S)S/C1=C\c1ccccc1[N+](=O)[O-] |  |  | IC50 [1]: Not Active
O=C1NC(=S)N(c2cccc(Br)c2)C(=O)/C1=C\c1ccco1 | > 200 | 17 | 
O=C1NC(=S)S/C1=C\c1ccc(Cl)cc1 | > 200 |  | 
Cc1c(C(=O)NC(=S)Nc2ccc3oc(-c4ccccc4Cl)nc3c2)oc2ccccc12 | 83 | 19 | 
O=C(Cn1c(/C=C2/C(=O)NC(=S)N(c3ccccc3)C2=O)cc2ccccc21)Nc1ccccc1 | 33 | 45 | inhibition [4]: Active
Cc1ccc(C2=NC(=O)/C(=C/c3cc4c(cc3Br)OCO4)S2)cc1 | 130 | 13 | 
Cc1ccc(NC(=O)/C(C#N)=C/c2ccc(N(C)C)o2)cc1C | > 200 | 14 | 
CC(=O)NN1C(=O)/C(=C/c2ccccc2)SC1=S |  |  | IC50 [1]: Not Active
CC(=O)/N=C1\NC(=O)/C(=C/c2ccc(-c3ccc([N+](=O)[O-])cc3)o2)S1 | 78 | 52 | 
COc1ccccc1N1C(=O)/C(=C\c2cc3ccccc3n2Cc2ccccc2)C(=O)NC1=S | 62 | 20 | 
C=CCN1C(=O)/C(=C\c2cc3ccccc3n2Cc2ccc([N+](=O)[O-])cc2)C(=O)NC1=S | 69 | 33 | 
COc1ccc(OC)c(Nc2nc3ccccc3nc2NS(=O)(=O)c2cccc([N+](=O)[O-])c2)c1 | 153 | 13 | 
COc1cc(OC)c(OC)cc1/C=N/n1c(S)nnc1-c1ccc(C)cc1 | > 200 | 18 | 
O=C(N/N=C/c1ccc(O)cc1O)c1[nH]c2ccc([N+](=O)[O-])cc2c1-c1ccccc1 | 45 | 15 | 
N=C1NC(=O)/C(=C/c2ccc(-c3ccc([N+](=O)[O-])cc3Br)o2)S1 | 85 | 13 | 

SMILES | IC50 ([1]; read-out: IC50) [µM] | inhibition [2] [%] | other results
COc1ccc(/C=C2/C=C(c3ccccc3)OC2=O)c(OC)c1 | 159 | 14 | 
Cc1ccc(N2C(=O)/C(=C\c3cc4ccccc4[nH]3)C(=O)NC2=S)cc1 | 164 | 16 | 
CC(=O)NN1C(=O)/C(=C/c2ccc(-c3ccc([N+](=O)[O-])cc3)o2)SC1=S | 73 |  | 
NNC(=O)c1cc2ccccc2cc1NS(=O)(=O)c1ccccc1 | 5 | 33 | inhibition (Carnobacterium divergens): inactive; inhibition (Staphylococcus aureus): inactive; inhibition (Escherichia coli): inactive; inhibition (Salmonella typhimurium): inactive; inhibition (Pseudomonas aeruginosa): inactive
COc1cc(-c2nnc(SCC(=O)c3ccc(F)cc3)n2-c2ccccc2)cc(OC)c1OC | > 200 | 14 | 
C=CCN1C(=O)/C(=C\c2cc3ccccc3n2C)C(=O)NC1=S | 75 | 35 | 
CCN1C(=O)/C(=C/c2cccc3ccccc23)SC1=S | 200 |  | 
O=C1/C(=C/c2cn(-c3ccccc3)nc2-c2cccs2)SC(=S)N1C1CCS(=O)(=O)C1 (stereo unspecified) | 117 | 13 | 
C/C(=N\NC(=O)c1cc(C2CC2)n[nH]1)c1ccc(C)cc1 | > 200 | 14 | 
O/C(=C\c1nc2ccccc2nc1O)c1cccs1 | 31 | 15 | 
COc1ccc(/C=C2\SC(=S)NC2=O)cc1I | 180 | 29 | 
C=C(C)COc1ccc2c(c1)oc(=O)c1cc(OC)ccc12 | > 200 | 25 | 
CCN1C(=O)/C(=C/c2ccc(Cl)cc2)SC1=S | 200 |  | 
CCN1C(=O)/C(=C/c2cc(Cc3ccccc3Cl)ccc2O)SC1=S | 46 | 13 | inhibition [3]: Active
COc1ccc(/C=C2\SC(=S)N(N)C2=O)cc1 | 155 |  | 
COc1ccc(/C=C2\SC(=S)NC2=O)cc1 | 142 |  | 
CCN1C(=O)/C(=C/c2ccccc2)SC1=S | > 200 |  | 
COc1ccc(N2C(=O)NC(=O)/C(=C/c3ccc(-c4cccc(Cl)c4)o3)C2=O)cc1 | 42 | 20 | 
CN1C(=O)C(=Cc2cccn2-c2cccc([N+](=O)[O-])c2)C(=O)N(C)C1=O | > 200 | 13 | 
CC(=O)NN1C(=O)/C(=C/c2ccc(Cl)cc2)SC1=S |  |  | IC50 [1]: Not Active
